Source: ChEMBL document CHEMBL1154191, “Evaluation of spirocyclic 3-(3-fluoropropyl)-2-benzofurans as sigma1 receptor ligands for neuroimaging with positron emission tomography” (J Med Chem, 2009)

What was measured:
Muscle tissue [1] = assay: Biodistribution in CD1 mouse muscle assessed per gram of wet tissue at 400 to 600 kBq, iv after 60 mins post-injection by gamma counting; assay type: ADME, organism-based; conditions: in vivo, 1 h
How it was run: (§1)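 Female CD-1 mice (~8-12 weeks, 20-28 g), habituated ≥48 h and fasted 24 h with water available. The [18F] tracer (>150 GBq/μmol at end of synthesis) was given in 200 μL saline into the tail vein of conscious animals. At each time point, n=4-5, mice were anaesthetised, blood and urine sampled, then killed by cervical dislocation. Organs were weighed and γ-counted, and values calculated as % ID/g wet tissue.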

Mus musculus [2] = assay: Plasma concentration in CD1 mouse assessed per gram of wet tissue at 400 to 600 kBq, iv after 120 mins post-injection by gamma counting; assay type: ADME, organism-based; conditions: in vivo, 2 h
How it was run: (§2)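 Female CD-1 mice (~8-12 weeks, 20-28 g), fasted 24 h with free access to water. 400-600 kBq [18F] tracer in 200 μL saline given by tail vein to conscious mice. At 5, 30, 60 or 120 min pi (n=4-5 per time) mice anaesthetised, blood taken, then euthanised. Samples weighed, γ-counted, %ID/g wet tissue calculated.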

Heart = assay: Biodistribution in CD1 mouse heart assessed per gram of wet tissue at 400 to 600 kBq, iv after 120 mins post-injection by gamma counting; assay type: ADME, organism-based; conditions: in vivo, 2 h
How it was run: (§3)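 Female CD-1 mice (~8-12 weeks, 20-28 g) were fasted 24 h with free water. Conscious mice got 400-600 kBq [¹⁸F] tracer in saline by tail vein. At 5, 30, 60 or 120 min (n=4-5 per time) they were anesthetized, blood and urine sampled, then killed by cervical dislocation. Organs were weighed and γ-counted, giving % ID/g wet tissue.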

Stomach = assay: Biodistribution in CD1 mouse stomach assessed per gram of wet tissue at 400 to 600 kBq, iv after 120 mins post-injection by gamma counting; assay type: ADME, organism-based; conditions: in vivo, 2 h; how it was run: as §1
Liver [3] = assay: Biodistribution in CD1 mouse liver assessed per gram of wet tissue at 400 to 600 kBq, iv after 120 mins post-injection by gamma counting; assay type: ADME, organism-based; conditions: in vivo, 2 h; how it was run: as §3
Kidney [4] = assay: Biodistribution in CD1 mouse kidney assessed per gram of wet tissue at 400 to 600 kBq, iv after 120 mins post-injection by gamma counting; assay type: ADME, organism-based; conditions: in vivo, 2 h; how it was run: as §3
[5] = Biodistribution in CD1 mouse adrenal gland assessed per gram of wet tissue at 400 to 600 kBq, iv after 120 mins post-injection by gamma counting; assay type: ADME, organism-based; conditions: in vivo, 2 h; how it was run: as §3
[6] = Biodistribution in CD1 mouse gonad assessed per gram of wet tissue at 400 to 600 kBq, iv after 120 mins post-injection by gamma counting; assay type: ADME, organism-based; conditions: in vivo, 2 h; how it was run: as §3
Muscle tissue [7] = assay: Biodistribution in CD1 mouse muscle assessed per gram of wet tissue at 400 to 600 kBq, iv after 120 mins post-injection by gamma counting; assay type: ADME, organism-based; conditions: in vivo, 2 h; how it was run: as §1
Brain = assay: Biodistribution in CD1 mouse brain assessed per gram of wet tissue at 400 to 600 kBq, iv after 60 mins post-injection by gamma counting in presence of 1 mg/kg, ip sigma 1/sigma 2 receptor antagonist haloperidol treated before compound addition; assay type: organism-based; set-up: dose 1 mg/kg, route intravenous; conditions: in vivo, 1 h
How it was run: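 Blocking arm in fasted female CD-1 mice (n=5). […] Animals were killed at 60 min post-injection, and organs were weighed and γ-counted as % ID/g wet tissue. Percent change was taken against the 60 min control group, with two-tailed unpaired Student's t test.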

[8] = Biodistribution in CD1 mouse urine assessed per gram of wet bladder at 400 to 600 kBq, iv after 60 mins post-injection by gamma counting in presence of 1 mg/kg, ip sigma 1/sigma 2 receptor antagonist haloperidol treated before compound addition; assay type: organism-based; set-up: route intravenous; conditions: in vivo, 1 h
How it was run: (§4)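 They were killed at 60 min pi, and organs were weighed and γ-counted as % ID/g wet tissue. Comparison with controls used Student's t test (independent, two-tailed).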

[9] = Biodistribution in CD1 mouse thymus assessed per gram of wet tissue at 400 to 600 kBq, iv after 60 mins post-injection by gamma counting in presence of 1 mg/kg, ip sigma 1/sigma 2 receptor antagonist haloperidol treated before compound addition; assay type: organism-based; set-up: route intravenous; conditions: in vivo, 1 h; how it was run: as §4
[10] = Ratio of drug level in cerebellum to plasma in CD1 mouse at 400 to 600 kBq, iv after 30 mins post-injection; assay type: ADME, organism-based
How it was run: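 Female CD-1 mice (~8-12 weeks, 20-28 g), fasted 24 h with free water; 400-600 kBq tracer in 200 μL saline by tail vein into conscious animals. Killed at set times pi (n=4-5 per time); blood and organs weighed, γ-counted, expressed as % ID/g wet tissue; ratio from cerebellum and plasma uptake.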

Spleen = assay: Drug uptake in CD1 mouse spleen at 400 to 600 kBq, iv after 120 mins post-injection by gamma counting relative to initial uptake; assay type: ADME, organism-based; conditions: in vivo, 2 h
How it was run: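 Organ % ID/g was measured by γ-counting after tail-vein injection of 400-600 kBq [18F] tracer in saline to fasted female CD-1 mice (n=4-5 per time). The 120 min pi value is expressed relative to the initial (5 min pi) uptake.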

[11] = Chemical stability assessed as occurrence of defluorination by radio-TLC and analytical radio-HPLC; assay type: physicochemical
Blood [12] = assay: Biodistribution in CD1 mouse blood assessed per gram of wet tissue at 400 to 600 kBq, iv after 5 mins post-injection by gamma counting; assay type: ADME, organism-based; conditions: in vivo; how it was run: as §3
Mus musculus [13] = assay: Plasma concentration in CD1 mouse assessed per gram of wet tissue at 400 to 600 kBq, iv after 5 mins post-injection by gamma counting; assay type: ADME, organism-based; conditions: in vivo; how it was run: as §2
Cerebellum = assay: Biodistribution in CD1 mouse cerebellum assessed per gram of wet tissue at 400 to 600 kBq, iv after 5 mins post-injection by gamma counting; assay type: ADME, organism-based; conditions: in vivo; how it was run: as §3
Kidney [14] = assay: Biodistribution in CD1 mouse kidney assessed per gram of wet tissue at 400 to 600 kBq, iv after 5 mins post-injection by gamma counting; assay type: ADME, organism-based; conditions: in vivo; how it was run: as §3
[15] = Biodistribution in CD1 mouse gonad assessed per gram of wet tissue at 400 to 600 kBq, iv after 5 mins post-injection by gamma counting; assay type: ADME, organism-based; conditions: in vivo; how it was run: as §3
Muscle tissue [16] = assay: Biodistribution in CD1 mouse muscle assessed per gram of wet tissue at 400 to 600 kBq, iv after 5 mins post-injection by gamma counting; assay type: ADME, organism-based; conditions: in vivo; how it was run: as §1
Liver [17] = assay: Biodistribution in CD1 mouse liver assessed per gram of wet tissue at 400 to 600 kBq, iv after 30 mins post-injection by gamma counting; assay type: ADME, organism-based; conditions: in vivo, 0.5 h; how it was run: as §1
Kidney [18] = assay: Biodistribution in CD1 mouse kidney assessed per gram of wet tissue at 400 to 600 kBq, iv after 30 mins post-injection by gamma counting; assay type: ADME, organism-based; conditions: in vivo, 0.5 h; how it was run: as §3
[19] = Biodistribution in CD1 mouse thymus assessed per gram of wet tissue at 400 to 600 kBq, iv after 30 mins post-injection by gamma counting; assay type: ADME, organism-based; conditions: in vivo, 0.5 h; how it was run: as §1
Pancreas = assay: Biodistribution in CD1 mouse pancreas assessed per gram of wet tissue at 400 to 600 kBq, iv after 30 mins post-injection by gamma counting; assay type: ADME, organism-based; conditions: in vivo, 0.5 h; how it was run: as §1
[20] = Biodistribution in CD1 mouse gonad assessed per gram of wet tissue at 400 to 600 kBq, iv after 30 mins post-injection by gamma counting; assay type: ADME, organism-based; conditions: in vivo, 0.5 h; how it was run: as §3
Femur = assay: Biodistribution in CD1 mouse femur assessed per gram of wet tissue at 400 to 600 kBq, iv after 30 mins post-injection by gamma counting; assay type: ADME, organism-based; conditions: in vivo, 0.5 h; how it was run: as §3
Blood [21] = assay: Biodistribution in CD1 mouse blood assessed per gram of wet tissue at 400 to 600 kBq, iv after 60 mins post-injection by gamma counting; assay type: ADME, organism-based; conditions: in vivo, 1 h; how it was run: as §3

Molecule `[18F]CCCC1OC2(CCN(Cc3ccccc3)CC2)c2ccccc21` (stereo not drawn) has a Drug uptake (Muscle tissue [1]) of 0.97 %ID, a Drug uptake (Mus musculus [2]) of 0.44 %ID and a Drug uptake (Heart) of 1.52 %ID. For the same molecule, the Drug uptake (Stomach) was 3.12 %ID, the Drug uptake (Liver [3]) was 2.93 %ID and the Drug uptake (Kidney [4]) was 3.68 %ID. It also gave a Drug uptake [5] of 5.86 %ID, a Drug uptake [6] of 4.16 %ID and a Drug uptake (Muscle tissue [7]) of 0.97 %ID. For the same molecule, the Drug uptake (Brain) was 0.54 %ID, the Drug uptake [8] was 22.5 %ID and the Drug uptake [9] was 2.36 %ID. For the same molecule, the Kp at 0.5 h [10] was 3.86, the Drug uptake (Spleen) was over 70% and the Stability [11] was “Stable”. It also gave a Drug uptake (Blood [12]) of 1.44 %ID, a Drug uptake (Mus musculus [13]) of 1.85 %ID and a Drug uptake (Cerebellum) of 4.62 %ID. It also gave a Drug uptake (Kidney [14]) of 12.1 %ID, a Drug uptake [15] of 3.4 %ID and a Drug uptake (Muscle tissue [16]) of 2.18 %ID. It also gave a Drug uptake (Liver [17]) of 4.28 %ID, a Drug uptake (Kidney [18]) of 7.49 %ID and a Drug uptake [19] of 3.26 %ID. For the same molecule, the Drug uptake (Pancreas) was 12.8 %ID, the Drug uptake [20] was 4.11 %ID and the Drug uptake (Femur) was 3.79 %ID. For the same molecule, the Drug uptake (Blood [21]) was 0.37 %ID.
